Experimental data from the RNAGym collection of RNA variant scans (doi:10.1126/science.aae0568).
This sample holds only a part of the variants without activity.

B1: tRNA (parent)
chain: GUUCCGUUGGCGUAAUGGUAACGCGUCUCCCUCCUAAGGAGAAGACUGCGGGUUCGAGUCCCGUACGGAACG

Variants of: B1
Experiment: yeast fitness relative to wild type (ratio to wild type); higher = fitter; tRNA-Arg(CCU), competitive growth, 37 C, YPD
Summary of the method: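 Changes in genotype frequencies gave Darwinian fitness relative to wild type. Frequencies were read by 100-nucleotide paired-end sequencing of gene amplicons before and after pooled Saccharomyces cerevisiae strains, carrying tRNA-Arg(CCU) gene variants at the native locus, were competed in YPD at 37°C for 24 hours in six replicates. A genotype was kept only with ≥ 100 starting reads, and estimates < 0.5 were set to 0.5.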

Variant	yeast fitness
GUUCCGUUGGCGUAACGGUAACGCGUCUCCCUCCUAAGGAGAAGACUGCGGGUUUGCAUCCCGUACGGAACG	0.593
GUUCCGUUGGCGUAAGGGUCACGCGUCUCCCUCCUAAGGAGAAGACUGCGGGUUCGAGUUCCGUACGGAACG	≤ 0.5
GUUCCGUUGGCGUAAGGGUAACGCGUCUCCCUCCUAAGGAGAAGACUGCGGGUUCGAGUCCCGUACGGAACG	1
GUUCCGUUGGCGUAACGGUAACGCGUCUCCCUCCUAAGGAGAAGACUGUGGGUUCGAGUCCCGUACGGUACG	0.555
GUUCCGUUGGCGUAACGAUAACGGGUCUCCCUCCUAAGGAGAAGACUGCGGGUUCGCGUCCCGUACGGAACG	≤ 0.5
GUUCCGUUGGCGUAAGGGUACCGCGUCUCCCUCAUAAGGAGAAGACUGCGGGUUCGAGUCCCGUACGGAACG	≤ 0.5
GUUCCGUUGGCGUAACGGUAACGCGUCUCCCUCCAAAGGAGAAGACUGCGGGUUCGAGUCCCGUACGGAACG	0.74
GUUCCGUUGGCGUAACGGUAACGCGUCUCCCUCCUAAGGAGAAGACUGCGGGUCCGAGUCCCAUACGGAACG	0.501
GUUCCGUUGGCGUAACCGUAACGCGUCUCCUUCCUAUGGAGAAGACUGCGGGUUCGAGUCCCGUACGGAACG	≤ 0.5
GUUCCGUUGGCGUAACGGUAACGCGUCUCCCUCCUAAGGAGAAGACUGCGGGUCCGAGUCCCGUACGGAACG	0.723
GUUCCGUUGGCGUAACGGUAACGCGUCUCCCUCCUAAGGAGAAGACUGCGGGUUCGAGUCCCGUAAGGAACG	0.711
GUUCCGUUGGCGUAACGGUAACGCGUCUCCCUCCUAAGGAGAAGACUGGGGGUUCGAGUCCCGUACGGAACG	0.909
GUUCCGUUGGCGUAACGGUAACGCGUCUCCCUCCUAAGGAGAAGACUGUGGGUUCGAGUCCCGUACGGAACG	0.867
GUUCCGUUGGCGUAACGGUAACGCGUCUCCCUCCUAAGGAGAAGACUGCGCGUUGGAGUCCAGUACGGAACG	≤ 0.5
GUUCCGUUGGCGUAACGGUAACGCGUCUCCCUCCUAAGGAGAAGACUGCGGGUUUGAGUCCCGUACAGAACG	0.528
GUUCCGUUGGCGUAACGGUAACGCGCCUCCCUCCUCAGGAGAAGACUGCGGGUUCGAGUCCCGAACGGACCG	≤ 0.5
GUUCCGUUGGCGUAACAGUAACGCGUCUCCCUUCUAAGGAGAAGACUGAGGGUUCGAGUCCGGUACGGAACG	0.57
GUUCCGUUGGCGUAAGGGUCACGCAUCUCCCUCCUAAGGAGAUGACUGCAGGUUUGAGUCCCGUACGGAACG	≤ 0.5
GUUCCGUUGGCGUAACCGUAACGUGUCUCCCUCCUAAGGAGAAGACUGCGGGUUCGAGUCCCGUACGGAACG	0.559
GUUCCGUUGGCGUAACGGUAACGCGUCUCCCUCCUAAGGAGAAGACUGCGGGUUCGAGUCCGGUACGGAACG	0.717
GUUCCGUUGGCGUAACGGUAACGCGUCUCCCUCCUAAGGAGAAGACUGGGGGUUGGAGUACAGUACGAUACG	≤ 0.5
GUUCCGUUGGCGUAAGGGUAUCGCGUCUCCCUCCUAAGGAGAAGAGUGCGGGUUCGAGUCCCGUACGGAACG	≤ 0.5
GUUCCGUUGGCGUAACGGUAACGCGUCUCCCUCCUAAGGAGAAGACUGCGGGUUCGAGACCCGUACCGAACG	0.675
GUUCCGUUGGCGUAACGGUAACGCGUCUCCCUCCUAAGGAGAAGACUGCGGGUUCAAGUCCCGUACGGUACG	0.799
GUUCCGUUGGCGUAACGGAAACGCGUCUCCCUCCUAAGGAGAAGACUGCGGGUUCGAGUCCCGUACGGAACG	1.16

Variant	yeast fitness
GUUCCGUUGGCGUAACGGUAACGCGUCUCCCUCCUAAGGAGAAGACUGUGGGUUCGAGUCCCGUACGGAGCG	0.581
GUUCCGUUGGCGUAACGGUAACGCGUCUCCCUCCUAAGGAGAAGACUGUGGGUUCGAGUCCCGUACGGAUCG	0.745
GUUCCGUUGGCGUAACGGAAACGCGACUCCCUCCUAAGGAGAAGACUGCGGGUUCGAGUCCCGUACGGAACG	0.648
GUUCCGUUGGCGUAACGGUAACCCGUCUGCCUCCUAAGGAGAUGACUGCAGGUUCGAGUCCCGUCCGGAACG	≤ 0.5
GUUCCGUUGGCGUAACGGCACCCCGUCUCCCUCCUAAGGAGAAGACUGGGGAUUCGAGUCCCGUACGGAACG	≤ 0.5
GUUCCGUUGGCGUAACGGUAACGCGUCUCCCUCCUAAGGAGAAGACUGCGAGUUCGAGUCCCGUACGGAGCG	0.578
GUUCCGUUGGCGUAACGGUAACGCGUCUCCCUCCUAAGGACAAGAAUGCGGGUUCGAGUCCCGUACGGAACG	0.721
GUUCCGUUGGCGUAACGGUAACGCGUCUCCCUCCCAAGGAGAAGACCGCGGGUUCGAGUCCCGUACGGAACG	≤ 0.5
GUUCCGUUGGCGUAACGGUAACGCGACUCCCUCCUAAGGAGAAGAUUGCGGGUUCAAGUCGCGUACAGAACG	≤ 0.5
GUUCCGUUGGCGUAACGGUAACGCCUCUCCCUCCUAAGGAGAAGACAGCGGGUUCGAGUCCCGUGCGGAACG	≤ 0.5
GUUCCGUUGGCGUAACGGUAACGCGUCGCGCUCCUAAGGCGUAGACUGCGGGUUCGAGUCCCGUACGGAACG	≤ 0.5
GUUCCGUUGGCGUAACGGUAACCCGUCUCCCUCCUAAGGAGAAGACUGCGCGUUCGAGUCCCGUACGGAACG	≤ 0.5
GUUCCGUUGGCGUAACGGUAACGCGUCUCCCUCCUAAGGAGAAGACUCUGGGUUCGAGUCCCGUCCGGACCG	≤ 0.5
GUUCCGUUGGCGUAACGGUAACGCGUCUCCCUCCUAAGGAGAAGACUGCGGGUUCGAGUCCUGUAUGGAACG	0.722
GUUCCGUUGGCGUAACGGUAACGCGUCUCCCUCCUAAGGAGAAGACUGCGGGUUUGAGUCCCGUACGGAACG	0.831
GUUCCGUUGGCGUAACGGUAACGCGUCUCCCUCCUAAGGAGAAGACUGCGGGUUCGAGUUCCGUACGGAACG	0.79
GUUCCGUUGGCGUAACGGUAACGCGUCUCCCUCCUAAGGAGAAGACUACGGGUUCGAGUCCCGUACGGAACG	0.996
GUUCCGUUGGCGUAACGAUAACGCGUCUCCCUCGUAAGAAGAAGACUGCGGGUUCGAGUCCAGUACGGAACG	≤ 0.5
GUUCCGUUGGCGUAACGGCAACGCGUCUCCCUCCCAAGGAGAAGACUGCGGGUUCGAGUCCCGUACGGAACG	≤ 0.5
GUUCCGUUGGCGUAACGGUAACGCGUCUCCCUCCUAAGGAGAAAACUGCGGGUCCCAGUCCCGUACGGAACG	0.558
GUUCCGUUGGCGUAACGGCAACGCGUCUCCCUCCUAAGGAGAAGACUGCGGGUUCGAGUCCCGUGCGGAACG	1.05
GUUCCGUUGGCGUAACGGUAACGCGUCUCCCUCCUAAGGAGAAGACUGCGGAUUCGAGUCCCGUACGGAACG	0.713
GUUCCGUUGGCGUAACGGUAACGCGUCUCCCUCCUAAGGAGAAGACCGCGUGUUCGAGUCCCGUACGGAACG	≤ 0.5
GUUCCGUUGGCGUAACGGUAACGCGUCUCCCUCCCAAGGAGAACACUGCGGGUUCGAGUCCCGUACGGAACG	≤ 0.5
GUUCCGUUGGCGUAACGGUAACGCGUCUCCCUCCUAAGGAGAAGAGUGCGGGUUCGUGUCCCGUACGGAACG	0.588

Variant	yeast fitness
GUUCCGUUGGCGUAACGGUAACGCGCCUCCCUUCUAAGGAGAAGACUGCGGGUUCGAGUCCCCUACGGAACG	≤ 0.5
GUUCCGUUGGCGUAACCGUAACGCGUGUCCCUCCUAAGGAGAAGACUGCGGGUUCGAGUCCCGUUCGGAACG	≤ 0.5
GUUCCGUUGGCGUAACCGUAACGCGUCUCCCUCCUAAGGAGAAGACUGCGGGUUCGAGUCCCGUACGGAACG	0.665
GUUCCGUUGGCGUAACAGUAACGCGUCUCCCUCCUAAGGAGAAGACUGCGGGUUCGAGUCCCGUACGGAACG	0.797
GUUCCGUUGGCGUAACGUUAACGUGUCUCCCUCCUAAGGAGAAGCGUGCGGGUUCGAGUCCCGUACGGAACG	≤ 0.5
GUUCCGUUGGCGUAACGGUAACGCGUCUCCCUCCUAAGGAGAAGACUGCGGGUUCGAAUCCCGUACGGAACG	0.87
GUUCCGUUGGCGUAACGGUAACGCGUCUCCCUCCUAAGGAGAAGACUGCGGGUUCAAGUCCCGUACGGAACG	1.01
GUUCCGUUGGCGUAACGGUAACGCGUCUCCCUCCUAAGAAGAAGACUGCGGGUUCGAGUCGGGUACGGAACG	≤ 0.5
GUUCCGUUGGCGUAACGGUAACGCGUCUCCCUCCUAAGGAGAAGAGUGCGGGUUCGAGUCCCGUACGGAACG	0.979
GUUCCGUUGGCGUAAGGGUCGCGCGUCUCUCUCCUAAGGAGAAGACUGCGGGUUCGAGUCCCGUACGGAACG	0.579
GUUCCGUUGGCGUAACGGUAACGCGUCACCCUCCUAAGGAGAAGACUGCGGGUUCGAGUCCCGUACGGAACG	0.827
GUUCCGUUGGCGUAACGGUAACGCCCCUCCCUCUUAAGGAGAAGACUGCGGGUUCGAGUCCCGGACGGAACG	0.528
GUUCCGUUGGCGUAACGGUAACGCGUCUCCCUCCUAACGAGAAGACUGCGGGUUCGAGUCCCGUUUGGAACG	0.569
GUUCCGUUGGCGUAACGGUAACGCGUCUCCCUCCUAAGGAGAAGACUGCGGGUUAGAGUCCCGUACAGAGCG	≤ 0.5
GUUCCGUUGGCGUAACGGUAACGCGUCUCCCUCCUAAGGAGAAGACCGCGGGUUCGAGUCCCGGACGGAACG	≤ 0.5
GUUCCGUUGGCGUAACGGUAACGCGUCUCCCUCCUAAGGAGAAGACUGCGGGUUCGAGUCGCGUACGGAACG	0.63
GUUCCGUUGGCGUAACGGUAACGCGUCUCCCUCCUAAGGACAAGACUGCGGGUUCGAGUCCCGUACGGAACG	0.867
GUUCCGUUGGCGUAACGGUAACGCGUCUCCCCCCUAAGGACAAGACUGCAGGUUCGAGUCGCGUACGGAACG	0.567
GUUCCGUUGGCGUAACGGUAACGCGGCUCCCUCCUAAGGAGAAGACUGCGGGUUCGAGUCUCGUACGGAACG	≤ 0.5
GUUCCGUUGGCGUAACGGUAACGCGUCUCCCUCCAAAGGAGAAGACUGCGGGUUCGAGUCACGUACGGAUCG	0.532
GUUCCGUUGGCGUAACAGUAACGCGUUUCCCUCGUAACGAGAGGACUGCGGGUUCGAGUCCAGUACGGAACG	≤ 0.5
GUUCCGUUGGCGUAACGGUAACGCGUCUCCCUCCUAAGGAGAAGACUGCGGGUUCGAGUCCCGUACAGAACG	0.891
GUUCCGUUGGCGUAACGGUAACGCGUCUCCCUCCUAAGGAGAAGACUGAGGGUUCGAGUCCCAUACGGAACG	≤ 0.5
GUUCCGUUGGCGUAACGGUAACGCGUCUCCCUCCUAAGGAGAAGACUGCGGGUUCGAGUCCCGUACGCUACG	≤ 0.5
GUUCCGUUGGCGUAACGGUAACGCGUCUCCCGCCUAAGGAGAAGACUGGGGGUUAGAGUCCCGUACGGAACG	≤ 0.5
